# Bioassay records from PubChem BioAssay.
# Runt-CBFb FRET = inhibitors of human RUNX1 Runt domain binding to CBFb | Cerulean-Runt/Venus-CBFb FRET ratio 530/480, 1 h | inhibition, % at 20 µM | 0.46% of 220,000 active | AID 1496;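 active means inhibition over about 50% at 20 µM in the single-dose screen, limit read from the data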
# Target sequence (Q01196 whole entry, looked up, the tested form may be a part): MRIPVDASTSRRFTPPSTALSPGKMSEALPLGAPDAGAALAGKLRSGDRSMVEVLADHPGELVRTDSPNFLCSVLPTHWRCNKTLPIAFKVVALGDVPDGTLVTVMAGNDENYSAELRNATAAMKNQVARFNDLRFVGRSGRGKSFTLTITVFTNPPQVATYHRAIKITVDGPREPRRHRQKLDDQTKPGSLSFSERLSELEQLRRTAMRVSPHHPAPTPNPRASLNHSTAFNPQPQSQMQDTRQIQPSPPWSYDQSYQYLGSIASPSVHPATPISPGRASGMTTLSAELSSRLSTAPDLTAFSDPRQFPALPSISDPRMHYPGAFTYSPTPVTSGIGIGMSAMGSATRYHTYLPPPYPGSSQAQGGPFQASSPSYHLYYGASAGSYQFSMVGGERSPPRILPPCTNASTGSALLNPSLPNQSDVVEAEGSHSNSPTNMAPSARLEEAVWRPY
# Target sequence (Q13951 whole entry, looked up, the tested form may be a part): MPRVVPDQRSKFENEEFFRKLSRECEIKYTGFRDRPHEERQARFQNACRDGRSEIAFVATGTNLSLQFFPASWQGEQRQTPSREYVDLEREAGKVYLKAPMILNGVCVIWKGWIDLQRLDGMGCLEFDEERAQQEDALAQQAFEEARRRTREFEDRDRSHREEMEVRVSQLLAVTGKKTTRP
#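 Schedule: protein complex preformed 1 h, compound exposure 1 h, room temperature, dark; test system: Cerulean-labeled Runt domain protein; amount: 100 nM per protein; buffer or medium: Tris 50 mM pH 7.5, KCl, K2SO4, 0.01% BSA; read-out: loss of energy transfer signal; detection: FRET fluorescence; controls: 5 µM unlabeled CBFb as full-inhibition high control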
# Hck-Nef inh = human Hck-Nef kinase inhibition | P08631 | Recombinant Hck-YEEI plus Nef, Z-Lyte FRET kinase assay | inhibition, % at 20 µM | 0.68% of 220,000 active;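 active means Hck-Nef kinase inhibition above about 50%, limit read from the data; inactive means inhibition below that limit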
# Runt-SMMHC FRET = Runt domain-CBFb-SMMHC interaction inhibition; Q01196+Q13951; Cerulean-Runt/Venus-CBFb-SMMHC FRET ratio 530/480, 1 h; 0.74% of 220,000 active; inhibition, % at 20 µM; AID 1434;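 active means mean inhibition across duplicate retests at 20 µM reaching about 50%, limit read from the data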;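 further: inhibitors lower the FRET ratio by blocking Runt binding to CBFb-SMMHC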
# RanGTP-Impb inh = inhibitors of RanGTP-importin-beta interaction, primary screen, biochemical, FRET, CFP-Ran, YFP-importin-beta, homogeneous; cell-free CFP-Ran/YFP-importin-beta FRET ratio; inhibition, % (concentration not given with the values); 1.1% of 300,000 active; AID 2216;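 active means more than half of the replicate wells show a fall in the fluorescence ratio signal beyond about 16%, limit read from the data, passing the limit was not always enough; inconclusive means exactly half of the replicate wells pass the set limit; inactive means fewer than half of replicates pass the limit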
# YIC FRET counter = counter-screen for RanGTP-importin-beta inhibitors: YIC FRET probe; Purified YIC probe, intramolecular FRET ratio YFP/CFP; 40% of 1,000 active; shares compounds with RanGTP-Impb inh; IC50, µM;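 active means fitted half-maximal inhibitory concentration no more than tenfold above the top dose tested; inconclusive means flat fit with 30 to 70% activity, or poor fit; inactive means half-maximal concentration beyond tenfold above the top dose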
# A number is an active result; - = inactive; ? = inconclusive; . = not tested or not shown. Rows were chosen to be rich in hits. Some 1.9% of all compounds tested hit in one or more screens of this group.
SMILES,Runt-CBFb FRET,Hck-Nef inh,Runt-SMMHC FRET,RanGTP-Impb inh,YIC FRET counter
C=CCN1C(=O)/C(=C2/Sc3ccccc3N2C)SC1=Nc1c(C)n[nH]c1C,-,-,-,-,.
COc1ccc(CNCc2c(O)c(Cl)cc3c(C)c(C)c(=O)oc23)c(OC)c1,.,.,.,18,7
O=C(O)CC(NC(=O)CC(c1ccccc1)c1ccccc1)c1cccc([N+](=O)[O-])c1 (stereo unspecified),.,.,.,-,.
CCc1ccc2c(CN3CCc4ccccc43)cc(=O)oc2c1,-,-,-,-,.
O=c1[nH]c(CSc2nc(-c3ccccc3)cs2)nc2ccccc12,-,-,-,-,.
COC(=O)/C=c1/s/c(=C(\C#N)C(=O)NCc2ccco2)n(-c2ccccc2)c1=O,-,-,-,-,.
CC(C)(C)c1ccc(S(=O)(=O)NCC(=O)N2CCCC2)cc1,.,.,.,-,.
COc1ccc2c(c1)O/C(=C\c1ccco1)C2=O,-,-,61,21,19
CCOC(=O)N1CCc2c(sc(N)c2C#N)C1,-,-,-,-,.
Cc1cccc(C)c1N1CCN(S(=O)(=O)c2ccc(F)cc2)CC1,-,-,-,19,-
CC(C)OC(=O)c1nnn(-c2nonc2N)c1CN1CCCCCC1,-,-,-,24,-
O=C(O)C1CCCCC1C(=O)Nc1cccc(Cl)c1Cl (stereo unspecified),-,-,-,-,.
NS(=O)(=O)c1ccc(N=Nc2c[nH]c(=O)c(O)c2)cc1,-,-,-,28,-
COc1cc(/C=N/NC(=O)c2cc(C)oc2C)ccc1O,-,-,-,24,-
COc1ccc(NC(=O)Nc2cnccn2)cc1OC,.,.,.,-,.
CCC(C)OC(=O)C[N+](C)(C)CCOC1CC2CCC1(C)C2(C)C (stereo unspecified),-,-,-,22,-
CCc1ccc(C2C(C#N)=C(N)SC(N)=C2C#N)cc1,-,-,-,39,-
CN(C)Cc1c(O)ccc2c(-c3ccccc3)cc(=O)oc12,-,-,-,-,.
O=C(Nc1cccc(F)c1)c1ccc(S(=O)(=O)NCC2CCCO2)cc1 (stereo unspecified),-,-,-,21,-
CCn1c(=O)cc(N2CCC3(CC2)OCCO3)[nH]c1=O,-,-,-,24,-
Cc1cccc(NC(=O)c2cc(S(=O)(=O)N(C)c3ccc(F)cc3)ccc2Cl)n1,.,.,.,20,-
NC(=O)CN(Cc1ccccc1)S(=O)(=O)c1ccc2c(c1)OCCO2,.,.,.,18.9,-
CC(C)(C)Nc1nc(SCC(=O)Nc2ccccc2)nc(N2CCOCC2)n1,-,-,-,21,-
CC1CN(CCC(=O)Nc2ccc3c(c2)OCO3)CC(C)O1 (stereo unspecified),-,-,-,-,.
CN(C)/C=N/c1nc2nccc(-c3cccs3)n2n1,-,-,-,16.7,13.8
SMILES,Runt-CBFb FRET,Hck-Nef inh,Runt-SMMHC FRET,RanGTP-Impb inh,YIC FRET counter
CC(NC(=O)c1cccs1)c1ccc(Br)cc1 (stereo unspecified),.,.,.,-,.
O=C(Cn1nnc2ccccc21)N/N=C\c1cccs1,-,-,-,22,-
COc1ccc2cc(C(=O)N/N=C/c3sc4ccccc4c3O)ccc2c1,-,-,-,22,-
O=C(NCCN1CCCC1)c1ccc(Cl)cc1,-,-,-,-,.
O=C(O)/C=C/c1ccc([N+](=O)[O-])o1,-,-,-,-,.
CCC1(C(=O)OC)NC(c2cccc(F)c2)C2C(=O)N(C)C(=O)C21 (stereo unspecified),.,-,.,20,-
O=C(c1ccco1)N1CCN(c2cc(=O)n(-c3ccc(Cl)cc3)c(=O)[nH]2)CC1,-,-,-,48.0,-
CCN1CCc2c(sc(NC(=O)C3CCCCC3)c2C(=O)OC)C1,.,.,.,42,-
COc1ccc(-c2csc(NC(=S)NC(=O)/C=C/c3ccco3)n2)cc1OC,-,-,-,-,.
CC(C(=O)Nc1ncc([N+](=O)[O-])s1)N1C(=O)c2ccccc2S1(=O)=O (stereo unspecified),.,.,.,-,.
Cc1cccc(NS(=O)(=O)c2ccc(C(=O)N3CCCCCC3)cc2)c1C,.,.,.,17,-
COc1ccc(N2C(=O)N3[C@H](c4ccc(Br)cc4)[C@@H]4C(=O)N(C(C)(C)C)C(=O)[C@@H]4[C@]3(Cc3ccccc3)C2=O)cc1,.,.,.,26,-
CCN(CC)c1ccc2c(O)cc(=O)oc2c1,-,-,-,-,.
Cc1ncc(CC(=O)n2cc(C(=O)c3cc(F)ccc3O)cn2)s1,-,-,-,?,.
CCN(CC)CCN1C(=O)C(O)=C(C(=O)c2cc3cccc(OC)c3o2)C1c1ccc(F)cc1 (stereo unspecified),-,-,-,-,.
O=C(Nc1cccc([N+](=O)[O-])c1)c1ccc(N2CCCC2=O)cc1,-,-,-,-,.
Cc1c(C(=O)Nc2ccc(-c3nnc4n3CCCCC4)cc2)oc2ccc(Br)cc12,-,-,-,-,.
N#Cc1c(NC(=S)NC(=O)c2ccccc2)sc2c1CCCC2,-,-,-,-,.
O=C(O)C1CCCCC1C(=O)Nc1ccc(S(=O)(=O)N2CCCC2)cc1 (stereo unspecified),.,.,.,-,.
N#Cc1c(N)n(CCNC(=O)c2ccc(Cl)cc2)c2nc3ccccc3nc12,94.0,-,-,27.9,2.04
Cc1ccccc1NC(=O)C1CCN(S(=O)(=O)c2cccc3nonc23)CC1,.,.,.,-,.
Cc1cc2c(c(=O)n1CC1CCCO1)C(c1ccco1)C(C#N)=C(N)O2 (stereo unspecified),112,-,-,23,14
CC1C(=O)N2CCCc3cc(NC(=O)C4CC4)cc1c32 (stereo unspecified),.,.,.,-,.
Cc1ccc(OCC(=O)c2cc(C)n(CC(F)(F)F)c2C)c([N+](=O)[O-])n1,-,-,-,20,-
Cc1ccc(C2NC(=O)c3c(sc(C)c3C)N2)c(O)c1 (stereo unspecified),-,-,-,24.2,-
SMILES,Runt-CBFb FRET,Hck-Nef inh,Runt-SMMHC FRET,RanGTP-Impb inh,YIC FRET counter
O=S(=O)(CCN1C=CC(C(F)(F)F)=NCC1)c1ccc(Cl)cc1Cl,-,-,-,-,.
COCCCn1c(C(=O)Nc2ccc3c(c2)OCO3)cc2c(=O)n3ccccc3nc21,.,.,.,-,.
COc1ccc(S(=O)(=O)N2CC(O)CC2C(=O)OCc2nc3sc(C)c(C)c3c(=O)[nH]2)cc1 (stereo unspecified),-,-,-,-,.
N#CC1=C(N)SC(N)=C(C#N)C1c1cccc(Oc2ccccc2)c1,-,-,78,24,-
CCCOC(=S)NC(=O)c1sc2ccccc2c1Cl,-,-,-,31,-
Cc1ccc2cc(C#N)c(N3CCCN(S(=O)(=O)c4ccccc4)CC3)nc2c1,-,-,-,?,.
Cc1c(C)c2ccc(OCC(=O)Nc3ccc(S(N)(=O)=O)cc3)c(C)c2oc1=O,.,.,.,-,.
Cc1cc(C)c(C#N)c(Nc2ccccc2C)n1,.,.,.,19,-
CC(=O)c1cc(NC(=O)c2ccc([N+](=O)[O-])cc2)c(=O)oc1C,-,-,-,-,.
O=S(=O)([N-]c1nc2ccccc2nc1-[n+]1ccccc1)c1ccccc1,-,-,-,-,.
COc1ccc(N(CC(=O)NCc2ccc(C)cc2)S(=O)(=O)c2c(C)noc2C)cc1,.,.,.,-,.
